Screens from PubChem.
ARFGAP1 inhibitor = rat ARFGAP1 inhibition | Arfgap1-stimulated ARF1 GTP hydrolysis, GDP FP detection | Q62848 | inhibition, % at 16.5 µM | 0.26% of 360,000 active | AID 651572;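 active = inhibition above a per-plate limit, mean inhibition of low control wells plus 3 SD, cut at about 25% in these data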
Target sequence (Q62848 1-136 limits assumed): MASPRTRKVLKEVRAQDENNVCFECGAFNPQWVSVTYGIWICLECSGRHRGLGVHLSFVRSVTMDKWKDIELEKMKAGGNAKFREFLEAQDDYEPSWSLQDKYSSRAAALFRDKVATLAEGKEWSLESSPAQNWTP
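System: truncated rat Arfgap1 GAP domain / Benchmarks: high control wells lacking Arfgap1, low control full reaction with DMSO / Times: compound-enzyme preincubation 20 min, reaction 120 min, detection 60 min, 25 °C / Repeats: one replicate per compound / Also added: human ARF1(Δ1-17)-GTP substrate / Measured by: Tracer-displacement fluorescence polarization with EDTA stop, 620/688 nm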
PHOSPHO1 inh = blocks human PHOSPHO1 phosphatase activity; Q8TCT1; recombinant PHOSPHO1, absorbance phosphatase assay; inhibition, % at 13.3 µM; 1.1% of 290,000 active; AID 1565; in the data active = inhibition above about 60%
VIM-2 inh = blocks Pseudomonas aeruginosa VIM-2 metallo-beta-lactamase | purified VIM-2, nitrocefin hydrolysis, epi-absorbance fluorescence | inhibition, % at 5.6 µM | 0.89% of 290,000 active | AID 1527;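 active = inhibition above the mean of all tested compounds plus 3 SD, cutoff set per screening run, cut at about 7.5% in these data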;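 also: red hydrolysis product quenches plate fluorescence so inhibitors raise well fluorescence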
IMP-1 inhibitor = blocks Pseudomonas aeruginosa IMP-1 metallo-beta-lactamase; AID 1556; purified IMP-1, nitrocefin hydrolysis, epi-absorbance fluorescence; inhibition, % at 5.6 µM; 0.45% of 290,000 active;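 active = inhibition above the mean plus 3 SD of all compounds in the same screening run, cut at about 4.5% in these data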
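Assay system: purified recombinant IMP-1 beta-lactamase. Input: IMP-1 0.2 nM before substrate addition. Buffer or medium: Zinc- and detergent-supplemented HEPES buffer, pH 7.1. Schedule: 25 °C, 15 min preincubation, 25 min reaction. Signal: Epi-absorbance fluorescence, 480 nm excitation, 530 nm emission. Evaluation: percent inhibition from optical density relative to buffer-blank wells.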
ASAP1 GAP inh = blocks human ASAP1-stimulated Arf1 GTP hydrolysis. inhibition, % at 16.5 µM. Q9ULH1. GDP FP detection. 0.19% of 360,000 active; in the data active = inhibition above about 25%
Target sequence (Q9ULH1 325-724 limits assumed): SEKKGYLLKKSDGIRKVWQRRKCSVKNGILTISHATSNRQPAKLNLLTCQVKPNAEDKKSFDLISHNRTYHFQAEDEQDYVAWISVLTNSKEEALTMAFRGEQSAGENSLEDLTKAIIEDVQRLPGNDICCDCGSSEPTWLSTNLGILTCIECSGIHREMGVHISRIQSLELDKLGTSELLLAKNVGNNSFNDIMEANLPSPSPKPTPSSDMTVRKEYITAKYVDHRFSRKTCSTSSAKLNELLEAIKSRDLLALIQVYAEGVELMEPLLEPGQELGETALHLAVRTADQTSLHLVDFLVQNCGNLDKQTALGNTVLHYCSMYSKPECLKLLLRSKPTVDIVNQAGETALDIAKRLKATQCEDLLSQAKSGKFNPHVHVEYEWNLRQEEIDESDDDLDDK
Calb FLC = affects C. albicans growth with fluconazole; C. albicans CaCi-2 + fluconazole, Alamar Blue growth, 48 h; growth inhibition, % (concentration not given with the values); 0.57% of 300,000 active; AID 1979;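 active = growth inhibition above about 58% in most replicates, limit read from the data, passing the limit was not always enough; inconclusive = exactly half the replicates above a set limit; inactive = most replicates below a set limit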;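 also: all wells also contain fluconazole at 8 µg/ml as a sub-toxic cotreatment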
Each line names hits and unclear results; the compound was inactive in the other large screens. The list is not random: actives were taken first. Their share in the collection is about 2.6%.

CCCCN1C(N)=NC[C@@H]1Cc1ccc(O)cc1	none (no result: VIM-2 inh, IMP-1 inhibitor)
COc1cc(OC)c2c(-c3cccc(-c4cccc(C)c4)c3)cc(=O)oc2c1	none (no result: PHOSPHO1 inh, VIM-2 inh, IMP-1 inhibitor, Calb FLC)
O=C(NCCN1CCN(c2ccccc2)CC1)c1cccn2c(=O)c3ccccc3nc12	none
NC(N)=N/N=C/c1ccc(OCc2ccc(Cl)cc2)cc1	Calb FLC 111
COc1ccnc(Oc2cccc(C(F)(F)F)c2)c1C(=O)N/C=N/OCc1ccccc1F	Calb FLC 108.3
COc1cc(CCN=Cc2cccc(OC)c2O)c([N+](=O)[O-])cc1OC	none (no result: PHOSPHO1 inh, VIM-2 inh, IMP-1 inhibitor, Calb FLC)
COc1ccc(Oc2c(C)oc3c(CN4CCOCC4)c(O)ccc3c2=O)cc1	PHOSPHO1 inh 60
CCn1c(COc2cc(C)cc(C)c2)nnc1SCC(=O)N1CCN(c2ccccc2)CC1	PHOSPHO1 inh 73
C/C(CCC12CC3CC(CC(C3)C1)C2)=N\NC(N)=S	none
N/C(=N\OS(=O)(=O)c1ccccc1)c1ccccn1	PHOSPHO1 inh 79
CCc1nnc(NC(=O)CN2C(=O)CCC2=O)s1	none
CSc1c[n+]2c(n1C)CCC2	PHOSPHO1 inh 82
Cc1cc2c(c(=O)o1)[C@@]1(C(=O)N(C)c3ccccc31)C1=C(CC(C)(C)OC1=O)O2	none (no result: PHOSPHO1 inh, VIM-2 inh, IMP-1 inhibitor, Calb FLC)
C/C(CC(C)(C)C1CCCCC1)=N\NC(N)=S	Calb FLC 104
Cc1cc(SCC(=O)N/N=C/c2ccc(O)c(O)c2O)c(C)cc1Br	Calb FLC 107
C#CCN(C[C@H]1[C@H](OC(=O)NCCCCCC)[C@H](OC(=O)NCCCCCC)CN(C(=O)OC(C)C)N1C(=O)OC(C)C)S(=O)(=O)c1ccc(C)cc1	none (no result: PHOSPHO1 inh, VIM-2 inh, IMP-1 inhibitor, Calb FLC)
CC(=O)NC(c1ccco1)c1ccc2cccnc2c1O (stereo unspecified)	none (no result: ARFGAP1 inhibitor, ASAP1 GAP inh)
NC1=NC[C@H](Cc2ccc(O)cc2)N1CCC12CC3CC(CC(C3)C1)C2	Calb FLC 106 (no result: VIM-2 inh, IMP-1 inhibitor)
CC(=O)N(C(C)=O)c1ncnc2c1c(-c1ccc(Cl)cc1)nn2C(C)(C)C	none
O=C(NC(=S)N1CCCCC1)C12CC3CC(CC(C3)C1)C2	PHOSPHO1 inh 84
C=CCn1c(=N)c(S(=O)(=O)c2ccc(C)c(C)c2)cc2c(=O)n3ccccc3nc21	VIM-2 inh 12
Cc1cc(-c2[nH]nc3c2C(c2ccsc2)C(C#N)=C(N)O3)c(C)s1 (stereo unspecified)	none
O=C(Nc1cc(F)cc(F)c1)c1ccc(NCCCN2CCCCCC2)c([N+](=O)[O-])c1	Calb FLC 98
CCN1/C(=C/c2ccc3cc(C)ccc3[n+]2C)Sc2ccc3sccc3c21	IMP-1 inhibitor 18 (no result: Calb FLC)
COc1cc(OC)c(C2CC(=O)N3CN(C)CSC3=C2C#N)cc1OC (stereo unspecified)	none
CCOC(=O)c1cnc2c(OC)cccc2c1NCc1cccnc1	VIM-2 inh 11
CC(O)c1nc2ccccc2n1CCCCOc1ccccc1 (stereo unspecified)	IMP-1 inhibitor 38
COCc1cc(N2CCNC[C@@H]2C)ccc1N1C[C@@H](C)O[C@@H](C)C1	none (no result: PHOSPHO1 inh, VIM-2 inh, IMP-1 inhibitor, Calb FLC)
O=C(CN1C(=O)/C(=C/c2ccco2)SC1=S)NC1CCS(=O)(=O)C1 (stereo unspecified)	IMP-1 inhibitor 5.6
Cc1cc(N2CCNC[C@@H]2C)ccc1N1CCN(Cc2ccccc2)[C@@H](C)C1	none (no result: PHOSPHO1 inh, VIM-2 inh, IMP-1 inhibitor, Calb FLC)
CC1=C(C(=O)N(C(C)C)C(C)C)CC(CC(=O)NC(c2ccccc2)c2ccccc2)C(=O)N1CCC1=CCCCC1 (stereo unspecified)	none (no result: PHOSPHO1 inh, VIM-2 inh, IMP-1 inhibitor, Calb FLC)
Cc1cc(NCCN2CCOCC2)c2ccc3ccccc3c2n1	VIM-2 inh 8.8
CCn1cc(C(=O)O)c(=O)c2cc(F)c(N3CCN(C)CC3)cc21	none
CO[C@@H]1[C@H](O)CC[C@]2(O)CN(c3ccc(F)cc3)[C@](C)([C@H](O)CC=C(C)C)[C@@H]12	none (no result: PHOSPHO1 inh, VIM-2 inh, IMP-1 inhibitor, Calb FLC)
O=[N+]([O-])c1cc(/C=N\Nc2nc(-c3ccccc3)cs2)ccc1O	none
CCN(CC)CCNc1nc2c(c(=O)n(C)c(=O)n2C)n1C/C=C(/C)Cl	none
CCOc1ccc(C2=Cc3cc(OC)c(OC)cc3C(=C(Cl)Cl)O2)cc1	PHOSPHO1 inh 67.3 (no result: ARFGAP1 inhibitor, ASAP1 GAP inh, Calb FLC)
CC(C)(C)OC(=O)NNC(=S)NCc1ccc(Cl)cc1	PHOSPHO1 inh 73
O=C(N[C@@H](Cc1cccnc1)C(=O)N1CCC[C@H]1C(=O)NCc1ccccc1)c1ccccc1	none (no result: PHOSPHO1 inh, VIM-2 inh, IMP-1 inhibitor, Calb FLC)
N=c1c(S(=O)(=O)c2ccccc2)cc2c(=O)n3ccccc3nc2n1CCCN1CCOCC1	VIM-2 inh 9.2
CCn1c(=O)c2sccc2n2c(CCCC(=O)NC3CCN(Cc4ccccc4)CC3)nnc12	VIM-2 inh 8.0
CCCC(=O)NC(c1ccc(C(C)C)cc1)c1ccc2cccnc2c1O (stereo unspecified)	Calb FLC 89 (no result: PHOSPHO1 inh)
S=c1[nH]nc(-c2ccc(Br)cc2)n1-c1ccc2c(c1)OCCO2	none
COc1cc(OC)c2c(C)cc(=O)oc2c1	IMP-1 inhibitor 4.9
CCOC(=O)CSc1ccc2nnc(-c3cccs3)n2n1	none
CCn1c(SC(=O)NC2CCCCC2)nnc1-c1cccs1	VIM-2 inh 11
O=C(N[C@@H](Cc1cccnc1)C(=O)N1CCC[C@H]1C(=O)NC1CCCC1)c1ccc(Cl)c(Cl)c1	none (no result: PHOSPHO1 inh, VIM-2 inh, IMP-1 inhibitor, Calb FLC)
O=C(Nc1ccc(F)cc1F)N1CCN(C/C=C/c2ccccc2)CC1	none
O=C1c2cccc(OCc3ccc(F)cc3)c2CCN1Cc1ccc(F)cc1	none
CCn1c(SCC(=O)N/N=C/C=C\c2ccco2)nc2ccccc21	none
Fc1cccc(Cc2c(-c3cccc(Cl)c3)nc3c(Cl)cc(C(F)(F)F)cn23)c1	none (no result: PHOSPHO1 inh, VIM-2 inh, IMP-1 inhibitor, Calb FLC)
Oc1ccc(/C=N/Nc2cc(N3CCCC3)nc(N3CCCC3)n2)cc1	ARFGAP1 inhibitor 28
CC(C)CCNC(=O)[C@@H](Cc1ccccc1)NC(=O)[C@H]1O[C@@H](n2ccc(=O)[nH]c2=O)[C@H](O)[C@@H]1O	none (no result: PHOSPHO1 inh, VIM-2 inh, IMP-1 inhibitor, Calb FLC)
COc1ccc(N2C(=O)/C(=C/c3cccs3)NC2=S)cc1	PHOSPHO1 inh 75
Cc1[nH]nc2c1C(c1ccc(F)cc1)N(c1ccccc1)C2=O (stereo unspecified)	none (no result: PHOSPHO1 inh, VIM-2 inh, IMP-1 inhibitor, Calb FLC)
Cc1cccc(N(Cc2cc3ccc(C)cc3[nH]c2=O)C(=O)c2ccco2)c1	PHOSPHO1 inh 69.9
Cc1ccccc1NC(=O)c1cc2c(=O)n3cccc(C)c3nc2s1	VIM-2 inh 9.2
Cc1cccc(Cc2nnc(CCC(=O)N3CCCCC3c3nccs3)o2)c1 (stereo unspecified)	Calb FLC 100
COc1cccc2c1-c1c(O)cccc1C2=O	VIM-2 inh 11
Cc1nn(C)cc1-c1n[nH]c(=S)n1-c1ccc(Cl)cc1	VIM-2 inh 9.2
Cc1cccc(OCCCN2CCC(C(O)(c3ccccc3)c3ccccc3)CC2)c1	none (no result: PHOSPHO1 inh, VIM-2 inh, IMP-1 inhibitor, Calb FLC)
COc1ccc(CCC(=O)Nc2nc(C)c(C(=O)N(C)C)s2)cc1	IMP-1 inhibitor 11
CCOc1cc(S(=O)(=O)NCc2ccccc2)c(OCC)cc1-n1cnnn1	Calb FLC 100.0 (no result: PHOSPHO1 inh)
CCCn1c(=N)c(S(=O)(=O)c2ccc(F)cc2)cc2c(=O)n3ccccc3nc21	VIM-2 inh 8.9
